Measurements from ChEMBL document CHEMBL1135536, “Structure-activity relationships in 4-aminoquinoline antiplasmodials. The role of the group at the 7-position” (J Med Chem, 2002).

Legend:
[1] = Normalised IC50 was measured; assay type: functional
In short: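 Normalized IC50 is the D10 P. falciparum IC50 multiplied by α. α is the compound's calculated vacuolar accumulation ratio divided by chloroquine's, both from measured pKa values, assuming vacuolar pH 5.5 and external pH 7.4.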

Plasmodium falciparum = assay: In vitro antiplasmodial activity against chloroquine-sensitive Plasmodium falciparum D10; assay type: functional, organism-based
[2] = Association constant of hematin-aminoquinoline complex formation reported by spectrophotometric titration in aqueous dimethyl sulfoxide(DMSO) at pH 7.5; assay type: ADME; details: buffer
In short: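 Spectrophotometric titration of monomeric hematin with aminoquinoline, fitted to 1:1 complex formation. Run at 25 °C, pH 7.5, in 40% aqueous DMSO with 20 mM HEPES. Reported as log K, the average of three independent measurements ± 1 SEM.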

[3] = Acid dissociation constant of the tertiary ammonium group; assay type: ADME; details: read-out: pKa2
In short: (§1)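 Glass-electrode potentiometric titration under nitrogen at 25 °C in 0.15 M NaCl background electrolyte. Data were fitted to give two pKa values per aminoquinoline. Reported values are the average of three independent measurements, with error given as 1 SD.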

[4] = Acid dissociation constant of the quinolinium cation; assay type: ADME; details: read-out: pKa1; in short: as §1

Row | Structure (SMILES) | IC50 [1] [nM] | IC50 (Plasmodium falciparum) [nM] | Log K [2] | pKa [3] | pKa [4]
1 | CCN(CC)CCNc1ccnc2cc(I)ccc12 | 17 | 35 | 5.02 | 7.79 | 7.48
2 | CCN(CC)CCNc1ccnc2ccccc12 | 892 | 1060 | 4.75 | 9.42 | 7.96
3 | CCN(CC)CCNc1ccnc2cc(Br)ccc12 | 28 | 36 | 4.99 | 7.97 | 7.93
4 | CCN(CC)CCNc1ccnc2cc(C(F)(F)F)ccc12 | 48 | 99 | 4.67 | 7.65 | 7.5
5 | CCN(CC)CCNc1ccnc2cc(O)ccc12 | 700 | 3070 | 4.48 | 8.95 | 6.82
6 | CCN(CC)CCNc1ccnc2cc(OC)ccc12 | 399 | 448 | 4.83 | 9.5 | 8.09
7 | CCN(CC)CCNc1ccnc2cc(C)ccc12 | 74 | 82 | 4.86 | 9.51 | 8.12
8 | CCN(CC)CCNc1ccnc2cc(F)ccc12 | 92 | 138 | 4.6 | 9.24 | 7.62
9 | CCN(CC)CCNc1ccnc2cc([N+](=O)[O-])ccc12 | 28 | 325 | 4.65 | 8.8 | 6.28
10 | CCN(CC)CCNc1ccnc2cc(N)ccc12 | > 4830 | > 5000 | 4.35 | 10 | 8.36
11 | CCN(CC)CCNc1ccnc2cc(Cl)ccc12 | 23 | 37 | 5.81 | 8.83 | 7.56
